Reference: ChEMBL document CHEMBL1153086, “N-acylpolyamine inhibitors of HDM2 and HDMX binding to p53” (Bioorg Med Chem, 2009)

Legend:
[1] = biological target: T1, Protein Mdm4 (Homo sapiens, UniProt O15151); experiment: Inhibition of GST-tagged HDMX expressed in Escherichia coli BL21 (DE3) assessed as inhibition of HDMX binding to p53 protein by fluorescence anisotropy competition method
T1 sequence (O15151 whole entry): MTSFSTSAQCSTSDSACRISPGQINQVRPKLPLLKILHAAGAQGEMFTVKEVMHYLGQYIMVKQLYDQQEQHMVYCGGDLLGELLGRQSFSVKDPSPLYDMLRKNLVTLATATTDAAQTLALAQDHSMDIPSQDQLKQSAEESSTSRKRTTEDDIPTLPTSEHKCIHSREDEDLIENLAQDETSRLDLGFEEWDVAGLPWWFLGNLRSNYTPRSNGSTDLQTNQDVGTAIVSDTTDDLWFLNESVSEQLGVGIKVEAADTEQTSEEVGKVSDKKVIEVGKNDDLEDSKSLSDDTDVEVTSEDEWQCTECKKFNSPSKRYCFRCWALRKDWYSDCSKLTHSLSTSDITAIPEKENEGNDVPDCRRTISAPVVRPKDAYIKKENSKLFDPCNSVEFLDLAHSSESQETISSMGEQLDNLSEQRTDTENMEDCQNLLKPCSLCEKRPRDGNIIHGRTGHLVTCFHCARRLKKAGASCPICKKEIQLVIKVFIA

[2] = biological target: E3 ubiquitin-protein ligase Mdm2 (Homo sapiens, UniProt Q00987); experiment: Inhibition of HDM2 expressed in Escherichia coli BL21 (DE3) assessed as inhibition of HDM2 binding to p53 protein by fluorescence anisotropy competition method
Chain of E3 ubiquitin-protein ligase Mdm2 (Q00987 whole entry): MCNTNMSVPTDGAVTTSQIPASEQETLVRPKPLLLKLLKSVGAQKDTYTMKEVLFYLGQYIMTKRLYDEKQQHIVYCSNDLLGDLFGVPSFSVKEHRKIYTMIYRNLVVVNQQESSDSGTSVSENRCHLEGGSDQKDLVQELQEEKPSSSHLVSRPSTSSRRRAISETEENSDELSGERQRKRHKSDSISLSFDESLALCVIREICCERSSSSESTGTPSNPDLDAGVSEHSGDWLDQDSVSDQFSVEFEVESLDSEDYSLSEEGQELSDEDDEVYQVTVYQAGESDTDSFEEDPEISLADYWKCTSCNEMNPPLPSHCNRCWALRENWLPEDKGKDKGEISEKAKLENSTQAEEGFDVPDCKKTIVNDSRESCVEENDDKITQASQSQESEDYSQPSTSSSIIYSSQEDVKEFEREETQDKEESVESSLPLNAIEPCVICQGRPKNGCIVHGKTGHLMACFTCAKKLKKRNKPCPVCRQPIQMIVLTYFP
Method in brief: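 Fluorescence anisotropy competition: HDM2(11–119) at 2.2 μM with 30 nM fluorescein-labeled human p53(15–29) (protein in 70-fold molar excess) in 10 mM Tris-HCl pH 7.6, 150 mM NaCl, 0.50 mM EDTA, 2 mM β-mercaptoethanol, incubated room temperature 1 h or 4 °C overnight. Competitor diluted in water from ~10−2 M stocks. Anisotropy read at 25 °C in triplicate; IC50 from nonlinear fit with slope factor.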

SMILES	IC50 ([1]; read-out: IC50) [µM]	IC50 ([2]; read-out: IC50) [µM]	IC50 [1]	IC50 [2]
Cc1ccc(CCNC(=O)N(CC(CCCCN)N(CC(CCC(=O)O)NC(=O)CCC(C)C)C(=O)NCCCC2CCCCC2)C(CCC(=O)O)CN(CCC(N)=O)C(=O)NCCCc2ccc(Br)cc2)cc1 (centres undefined)	3.2	2.3	–	–
NCCCC[C@@H](CN(C(=O)NCCCC1CCCCC1)[C@@H](CCCCN)CN(C(=O)NCCc1ccc(Br)cc1)[C@@H](CCCCN)CN(CCC(N)=O)C(=O)NCCCc1ccc(F)cc1)NC(N)=O	–	–	Not Active	Not Active
NCCCCC(CN(C(=O)NCCc1ccc(Br)cc1)C(CCC(=O)O)CN(CCC(N)=O)C(=O)NCCCc1ccc(Br)cc1)N(CC(CCC(=O)O)NC(=O)NCC1CCCCC1)C(=O)NCCCC1CCCCC1 (centres undefined)	8	6.6	–	–
NCCCCC(CN(C(=O)NCCc1ccc(Br)cc1)C(CCC(=O)O)CN(CCC(N)=O)C(=O)NCCCc1ccc(Br)cc1)N(CC(CCC(=O)O)NC(=O)CCC1CCCCC1)C(=O)NCCCC1CCCCC1 (centres undefined)	7.5	2.8	–	–
C=CCNC(=O)NC(CCC(=O)O)CN(C(=O)NCCCC1CCCCC1)C(CCCCN)CN(C(=O)NCCc1ccc(Br)cc1)C(CCC(=O)O)CN(CCC(N)=O)C(=O)NCCCc1ccc(Br)cc1 (centres undefined)	10	17	–	–
NCCCCC(CN(C(=O)NCCc1ccc(Br)cc1)C(CCC(=O)O)CN(CCC(N)=O)C(=O)NCCCc1ccc(Br)cc1)N(CC(CCC(=O)O)NC(=O)Cc1ccccc1)C(=O)NCCCC1CCCCC1 (centres undefined)	7.6	10.5	–	–
Cc1ccc(CCNC(=O)N(CC(CCCCN)N(CC(CCC(=O)O)NC(=O)CCC(C)C)C(=O)NCCCC2CCCCC2)C(CCC(=O)O)CN(CCC(N)=O)C(=O)NCCCc2ccc(F)cc2)cc1 (centres undefined)	5.1	2.9	–	–
CC(C)CCC(=O)N[C@@H](CCCC(=O)O)CN(C(=O)NCCCC1CCCCC1)[C@@H](CCCCN)CN(C(=O)NCCc1ccc(Br)cc1)[C@@H](CCCC(=O)O)CN(CCC(N)=O)C(=O)NCCCc1ccc(F)cc1	41	5.9	–	–
Cc1ccc(CCNC(=O)N(CC(CCCCN)N(CC(CCC(=O)O)NC(=O)CCC(C)C)C(=O)NCCCC2CCCCC2)C(CCC(=O)O)CN(CCC(N)=O)C(=O)NCCCCc2ccc(F)cc2)cc1 (centres undefined)	14	13	–	–
NCCCCC(CN(C(=O)NCCc1ccc(Br)cc1)C(CCC(=O)O)CN(CCC(N)=O)C(=O)NCCCc1ccc(Br)cc1)N(CC(CCC(=O)O)NC(=O)[C@@H]1CCCN1)C(=O)NCCCC1CCCCC1 (some centres undefined)	10	8.2	–	–
NCCCCC(CN(C(=O)NCCc1ccc(Br)cc1)C(CCC(=O)O)CN(CCC(N)=O)C(=O)NCCCc1ccc(Br)cc1)N(CC(CCC(=O)O)NC(N)=O)C(=O)NCCCC1CCCCC1 (centres undefined)	6.5	6.4	–	–
CC(C)CCC(=O)NC(CCC(=O)O)CN(C(=O)NCCCC1CCCCC1)C(CCCCN)CN(C(=O)NCCc1ccc(Br)cc1)C(CCC(=O)O)CN(CCC(N)=O)C(=O)NCCCc1ccc(Br)cc1 (centres undefined)	4.1	2.8	–	–
CC(C)CCC(=O)NC(CCC(=O)O)CN(C(=O)NCCCC1CCCCC1)C(CCCCN)CN(C(=O)NCCc1ccc(Br)cc1)C(CCC(=O)O)CN(CCC(N)=O)C(=O)NCCCc1ccc(F)cc1 (centres undefined)	2.7	2.6	–	–
NCCCCC(CN(C(=O)NCCc1ccc(Br)cc1)C(CCC(=O)O)CN(CCC(N)=O)C(=O)NCCCc1ccc(Br)cc1)N(CC(CCC(=O)O)NC(N)=O)C(=O)NCCCc1ccccc1 (centres undefined)	20	13	–	–
CC(C)CCNC(=O)N(CC(CCC(=O)O)NC(N)=O)C(CCCCN)CN(C(=O)NCCc1ccc(Cl)cc1)C(CCC(=O)O)CN(CCC(N)=O)C(=O)NCCc1ccccc1 (centres undefined)	–	> 100	–	–
CC(C)CCCNC(=O)N(CC(CCC(=O)O)NC(N)=O)C(CCCCN)CN(C(=O)NCCc1ccc(Cl)cc1)C(CCC(=O)O)CN(CCC(N)=O)C(=O)NCCc1ccc(Cl)cc1 (centres undefined)	–	63	–	–
NCCCCC(CN(C(=O)NCCc1ccc(Br)cc1)C(CCC(=O)O)CN(CCC(N)=O)C(=O)NCCCc1ccc(Br)cc1)N(CC(CCC(=O)O)NC(N)=O)C(=O)NCCCc1ccc(Br)cc1 (centres undefined)	7.5	8.2	–	–
CC(C)CCC(=O)NC(CCC(=O)O)CN(CCC1CCC2(CCCCC2)CC1)C(CCCCN)CN(CCCCc1ccc(Br)cc1)[C@@H](CCC(=O)O)CN(CCCCCc1ccc(F)cc1)CCC(N)=O (some centres undefined)	> 100	> 100	–	–
CC(C)CCCNC(=O)N(CC(CCC(=O)O)NC(N)=O)C(CCCCN)CN(C(=O)NCCc1ccc(Br)cc1)C(CCC(=O)O)CN(CCC(N)=O)C(=O)NCCc1ccc(Br)cc1 (centres undefined)	41	17	–	–
COc1ccc(CCCNC(=O)N(CC(CCC(=O)O)NC(N)=O)C(CCCCN)CN(C(=O)NCCc2ccc(Br)cc2)C(CCC(=O)O)CN(CCC(N)=O)C(=O)NCCCc2ccc(Br)cc2)cc1 (centres undefined)	12	12	–	–
NCCCCC(CN(C(=O)NCCc1ccc(Br)cc1)C(CCC(=O)O)CN(CCC(N)=O)C(=O)NCCCc1ccc(Br)cc1)N(CC(CCC(=O)O)NC(N)=O)C(=O)NCCCc1ccc([N+](=O)[O-])cc1 (centres undefined)	8.1	10	–	–

The next lines start with results.

IC50 ([1]; read-out: IC50) [µM]	IC50 ([2]; read-out: IC50) [µM]	SMILES	IC50 [1]	IC50 [2]
24	9.2	CC(C)CCCNC(=O)N(CC(CCC(=O)O)NC(N)=O)C(CCCCN)CN(C(=O)NCCc1ccc(Br)cc1)C(CCC(=O)O)CN(CCC(N)=O)C(=O)NCCCc1ccc(Br)cc1 (centres undefined)	–	–
–	18	CC(C)CCCNC(=O)N(CC(CCC(=O)O)NC(N)=O)C(CCCCN)CN(C(=O)NCCc1ccc(Br)cc1)C(CCC(=O)O)CN(CCC(N)=O)C(=O)NCCCc1ccccc1 (centres undefined)	–	–
–	20	CC(C)CCCNC(=O)N(CC(CCC(=O)O)NC(N)=O)C(CCCCN)CN(C(=O)NCCCc1ccc(Br)cc1)C(CCC(=O)O)CN(CCC(N)=O)C(=O)NCCCc1ccccc1 (centres undefined)	–	–
36	24	Cc1ccc(CCCNC(=O)N(CCC(N)=O)CC(CCC(=O)O)N(CC(CCCCN)N(CC(CCC(=O)O)NC(N)=O)C(=O)NCCCC(C)C)C(=O)NCCc2ccc(Br)cc2)cc1 (centres undefined)	–	–
13	13	CC(C)CCCCNC(=O)N(CC(CCC(=O)O)NC(N)=O)C(CCCCN)CN(C(=O)NCCc1ccc(Br)cc1)C(CCC(=O)O)CN(CCC(N)=O)C(=O)NCCCc1ccc(Br)cc1 (centres undefined)	–	–
–	85	CC(C)CCCNC(=O)N(CC(CCC(=O)O)NC(N)=O)C(CCCCN)CN(C(=O)NCCc1ccc(Cl)cc1)C(CCC(=O)O)CN(CCC(N)=O)C(=O)NCCc1ccccc1 (centres undefined)	–	–
–	43	CC(C)CCCNC(=O)N(CC(CCC(=O)O)NC(N)=O)C(CCCCN)CN(C(=O)NCCc1ccc(Cl)cc1)C(CCC(=O)O)CN(CCC(N)=O)C(=O)NCCCc1ccccc1 (centres undefined)	–	–
–	38	CC(C)CCCNC(=O)N(CC(CCC(=O)O)NC(N)=O)C(CCCCN)CN(C(=O)NCCCc1ccccc1)C(CCC(=O)O)CN(CCC(N)=O)C(=O)NCCc1ccc(Br)cc1 (centres undefined)	–	–
–	41	CC(C)CCCNC(=O)N(CC(CCC(=O)O)NC(N)=O)C(CCCCN)CN(C(=O)NCCc1ccc(Br)cc1)C(CCC(=O)O)CN(CCC(N)=O)C(=O)NCCCc1ccc([N+](=O)[O-])cc1 (centres undefined)	–	–
> 100	> 100	COc1ccc(CCCNC(=O)N(CCC(N)=O)CC(CCC(=O)O)N(CC(CCCCN)N(CC(CCC(=O)O)NC(N)=O)C(=O)NCCCC(C)C)C(=O)NCCc2ccc(Br)cc2)cc1 (centres undefined)	–	–
